A selection: hits, their analogues and other compounds. The true share with any hit is near 1.8%.
AI-2 QS mod – Vibrio harveyi AI-2 quorum sensing modulation. Vibrio harveyi JMH597 AI-2 luminescence/OD600 ratio, 9 h; active compounds read low; strain lacks LuxN and CqsS sensors; 0 = neutral-control median. activity change, % at 7.5 µM. hit rate 0.4% among 300,000; in the data active = activity change below about -75%, passing the limit was not always enough; inconclusive = no clear call, values can overlap the other calls;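 also: luminescence divided by OD600 gain over 9 h not by final OD600 alone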
HDAC3 inhib – inhibitors of human histone deacetylase 3 | inhibition, % at 8.3 µM | hit rate 0.15% among 320,000 | recombinant HDAC3, fluorogenic peptide/trypsin coupled, fluorescence | AID 2718 | O15379; in the data active = inhibition above about 26%, passing the limit was not always enough; inconclusive = no clear call, values can overlap the other calls
Target sequence (O15379 whole entry, looked up): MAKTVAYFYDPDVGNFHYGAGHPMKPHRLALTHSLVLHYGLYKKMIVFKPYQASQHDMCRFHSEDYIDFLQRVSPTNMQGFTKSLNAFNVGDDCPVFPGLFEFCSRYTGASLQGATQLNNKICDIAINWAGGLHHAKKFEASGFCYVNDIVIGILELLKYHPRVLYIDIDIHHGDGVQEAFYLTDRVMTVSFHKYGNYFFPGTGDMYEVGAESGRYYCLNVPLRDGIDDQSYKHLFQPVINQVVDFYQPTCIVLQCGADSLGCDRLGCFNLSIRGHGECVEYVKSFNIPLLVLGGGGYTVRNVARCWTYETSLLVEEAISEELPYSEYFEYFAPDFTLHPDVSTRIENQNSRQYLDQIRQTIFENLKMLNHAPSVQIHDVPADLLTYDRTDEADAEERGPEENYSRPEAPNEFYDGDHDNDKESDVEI
LANA-H2A inh – blocks KSHV LANA binding to histone H2A/H2B. AID 2629. Q9QR71. hit rate 0.6% among 320,000. cell-free LANA-H2A/H2B peptide, fluorescence polarization. inhibition, % (test concentration not listed); in the data active = inhibition mostly above about 10%, no sharp cut-off; inactive = mostly below about 6.7%
Bfl-1 A1 inh – inhibitors of the anti-apoptotic protein A1, read as caspase activation; MEF A1-2A-BIM cells, Caspase-Glo 3/7 luminescence, 3 h; percent of clofoctol response, vehicle zero; caspase activation, % (no concentration beside the values); hit rate 0.066% among 330,000;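 active = over half of replicate activation scores above 10%, or exactly half above 10 with the replicate mean above 10; inconclusive = replicate mean below 10 yet half the replicates above 10; inactive = over half of replicates below 10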
ATG4B inh – inhibitors of human ATG4B cysteine protease; ATG4B cleavage of LC3-PLA2, NBD-HPC fluorescence, 1 h; hit rate 0.51% among 340,000; Q9Y4P1; inhibition, % at 8.33 µM; in the data active = inhibition above about 40%
HKDC1 inhibitor – blocks human hexokinase HKDC1 activity; Q2TB90; recombinant HKDC1, G6PDH/diaphorase resazurin coupled fluorescence; inhibition, % at 20 µM; hit rate 0.16% among 340,000; AID 493160;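 active = inhibition above about 35% when tested at 20 µM, limit read from the data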;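 also: plate controls were DMSO wells with enzyme for no effect and DMSO wells lacking enzyme for full effect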
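Test system: HK5 enzyme. Quantity: 5 µg/mL HK5 final. Reagent: glucose and ATP substrates. Schedule: 90 min reaction incubation at room temperature, dark. Technique: resazurin-to-resorufin fluorescence via G6PDH and diaphorase coupling, 525/613 nm. Control set: DMSO wells with and without enzyme mix.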
ATG4B confirm – ATG4B (human) inhibition, single-dose confirmed; shares compounds with ATG4B inh; ATG4B protease fluorescent substrate cleavage assay; inhibition, % at 8.33 µM; hit rate 92% among 320; AID 504757; in the data active = inhibition above about 39%
PLA2 ctr – counter-screen for ATG4B inhibitors: human phospholipase A2. hit rate 66% among 1,600. shares compounds with ATG4B inh. AID 588402. inhibition, % at 8.33 µM. purified PLA2, NBD-C6-HPC fluorescence, 45 min; in the data active = inhibition above about 50%
Target sequence (P04054 whole entry, looked up): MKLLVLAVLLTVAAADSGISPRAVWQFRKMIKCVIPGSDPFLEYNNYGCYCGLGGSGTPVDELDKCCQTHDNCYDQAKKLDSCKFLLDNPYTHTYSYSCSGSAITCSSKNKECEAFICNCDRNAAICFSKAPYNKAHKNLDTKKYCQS
Starred values were filed as active, the others as inactive; ? = inconclusive; nt = not tested or not shown.

SMILES	AI-2 QS mod	HDAC3 inhib	LANA-H2A inh	Bfl-1 A1 inh	ATG4B inh	HKDC1 inhibitor	PLA2 ctr	others
CCOc1ccc(C2C3=C(CCCC3=O)Nc3nc(C(F)(F)F)nn32)cc1OC (stereo not given)	0	12	-4	0	4	-1	nt
Cc1ccc(/C=C2\SC(=S)N(C(Cc3ccccc3)C(=O)O)C2=O)cc1 (stereo not given)	28	15	-3	0	48*	-1	22	ATG4B confirm=79*
O=C(NNC(=O)c1nn(-c2ccc(F)cc2)ccc1=O)c1ccccc1Cl	nt	-6	-8	-1	42*	3	-21
COc1ccc(S(=O)(=O)N/N=C(/C)c2cccc(NC(=O)c3ccccc3Cl)c2)cc1	24	11	0	0	-15	1	nt
CCc1nc(N2CCCC(C)C2)c2oc3ccccc3c2n1 (stereo not given)	12	-2	-3	-2	43*	-4	52*
Cn1cccc1C(=O)NC(=O)COC(=O)CC12CC3CC(CC(Br)(C3)C1)C2	21	2	5	0	61*	-1	73*
Cc1ccc(C)[n+](CC(=O)N2CCCCC2)c1	nt	nt	nt	nt	0	-10	nt
CN(C)c1ccc(P(=O)(OCc2ccccc2)C(O)c2cccnc2)cc1 (stereo not given)	9	6	0	1	3	-7	nt
O=Cc1cc(Cl)ccc1OCCN1CCC(Cc2ccccc2)CC1	37	1	-5	0	84*	5	87*
CC(C)(C)c1ccccc1N=Cc1ccc2ccccc2n1	6	5	-6	0	54*	5	35	ATG4B confirm=74*
CCC(C)(C)NC(=O)C(C(C)C)N(CC1CCCO1)C(=O)CNS(=O)(=O)c1ccc(F)cc1 (stereo not given)	19	-11	1	1	-5	0	nt
COc1ccc(/C=C/C2=Nc3ccccc3NC(C)(C)C2)cc1OC	36	9	3	-1	-2	4	nt
CC1(C)C2CCC1(C)C1(C2)NC(=O)c2ccccc2O1 (stereo not given)	11	nt	nt	-1	45*	17	34	ATG4B confirm=70*
C1=C(CCNc2ncnc3c2[nH]c2ccccc23)CCCC1	nt	3	-5	0	49*	-2	64*
Cc1cccn2c(=O)c(/C=C(\C#N)C(=O)NCc3ccco3)c(N3CCCCC3)nc12	11	1	0	1	63*	-7	60*
O=C(COc1ccccc1)Nc1ccc(S(=O)(=O)N2CCCCCC2)cc1	?	4	0	1	-12	3	nt
Oc1c(C(c2ccco2)N2CCN(C(c3ccccc3)c3ccccc3)CC2)sc2ncnn12 (stereo not given)	18	10	0	-1	-15	6	nt
FC(F)(F)c1cccc(CNC(=S)Nc2ccccc2)c1	8	6	2	2	49*	-8	61*
COc1ccccc1/C(C)=N/Oc1cc(N)cc([N+](=O)[O-])c1	nt	12	-4	-1	7	4	nt
Cc1cccc(NC(=S)NC2CCSc3ccccc32)c1 (stereo not given)	-5	1	-50	0	42*	-1	54*
Oc1nc(Nc2ccc(Cl)cc2Cl)sc1/C=C1\C=Nc2ccccc21	16	4	2	-1	78*	0	23	ATG4B confirm=22
O=C(O)/C=C\C(=O)Nc1ccc(Oc2ccccc2)cc1	25	1	-1	0	-12	1	nt
Cc1ccc(-c2csc(NC(=O)c3cccc(C)c3)c2C(=O)O)cc1	34	-6	-1	-8	45*	13	52*
CC(Oc1ccccc1F)C(=O)NNC(=O)c1cccc(S(=O)(=O)N2CCN(C)CC2)c1 (stereo not given)	nt	-1	nt	0	-4	2	nt
O=C(NCc1ccccc1Cl)c1cc2ccccc2oc1=O	-9	1	-6	1	-12	-8	nt
SMILES	AI-2 QS mod	HDAC3 inhib	LANA-H2A inh	Bfl-1 A1 inh	ATG4B inh	HKDC1 inhibitor	PLA2 ctr	others
N#CCC(=O)Nc1ccc(C(=O)OCC(=O)N=c2sccn2Cc2ccccc2Cl)cc1	26	0	-2	1	41*	3	57*
COC(=O)C1=C(C)N(Cc2cccnc2)C(=O)/C1=C\c1sccc1C	-2	11	-1	-1	42*	5	54*
CCOc1cccc2sc(NC(=O)CCS(=O)(=O)c3ccccc3)nc12	12	-4	-3	2	-3	-2	nt
COc1ccc2nc3ccccc3[n+]([O-])c2c1	nt	nt	nt	nt	-9	7	nt
Cc1ccccc1N(C(=O)CCC(=O)Nc1ccccn1)C(C(=O)NC(C)C)c1ccc(F)cc1 (stereo not given)	nt	-5	-1	0	-7	0	nt
COc1cc(/C=C/C(O)=C/C(=O)/C=C/c2ccc(O)cc2)ccc1O	nt	3	-3	0	48*	0	47
COc1ccc(C2=NOC(Cn3nc(C(=O)NCc4cccc(C(F)(F)F)c4)cc3-c3ccccc3)C2)cc1 (stereo not given)	17	5	-1	1	67*	-3	82*
O=C(/C=C/c1ccccc1)NNC(=O)c1cccc(Cl)c1	-4	1	-1	1	-2	-12	nt
CCCc1cc(=O)[nH]c(SCc2cc(Cl)ccc2OC(F)F)n1	6	0	-5	0	57*	11	48	ATG4B confirm=52*
CCN1C(=O)C(=O)N(CC(=O)N(C)CC(=O)Nc2ccccc2C(F)(F)F)C1=O	nt	1	4	1	-5	-5	nt
CC(C)n1c(O)c(N=NC(=O)CNC(=O)CCc2ccccc2)c2ccccc21	22	-3	0	0	-6	0	nt
O=C1C=C(Nc2ccccc2)C(=O)c2ccccc21	11	4	4	-7	4	12	nt
COc1cc(C(C)=O)ccc1Oc1ncccn1	12	1	-8	2	-1	-6	nt
CC[C@H](C)/C=C/C1=CC2=C(Cl)C(=O)[C@@]3(C)OC(=O)C(C(=O)[C@H](C)[C@@H](C)O)=C3C2=CO1	31	9	-3	0	42*	20	54*
CC(/C=C1\SC(=S)N(CCC(=O)Nc2cccc(C(=O)O)c2)C1=O)=C\c1ccccc1	24	3	-4	-1	25	11	nt
COc1ccc2c(c1OC)C(=O)N(c1ccc(C)c(C)c1)C2=O	9	-3	-3	-1	-13	-1	nt
C[C@H](O)[C@@H]1C(=O)N2CCc3ccc(N4CCOCC4)cc3[C@@H]2C[C@@H]1N(C)C(=O)Nc1ccccc1	nt	nt	nt	nt	12	-4	nt
